Assay results as given in the M2OR odorant receptor database.

Legend:
Conditions in all cases: stereoisomer not certain
[1] = molecular target: T1, UniProt Q8VF52
T1 sequence (whole entry): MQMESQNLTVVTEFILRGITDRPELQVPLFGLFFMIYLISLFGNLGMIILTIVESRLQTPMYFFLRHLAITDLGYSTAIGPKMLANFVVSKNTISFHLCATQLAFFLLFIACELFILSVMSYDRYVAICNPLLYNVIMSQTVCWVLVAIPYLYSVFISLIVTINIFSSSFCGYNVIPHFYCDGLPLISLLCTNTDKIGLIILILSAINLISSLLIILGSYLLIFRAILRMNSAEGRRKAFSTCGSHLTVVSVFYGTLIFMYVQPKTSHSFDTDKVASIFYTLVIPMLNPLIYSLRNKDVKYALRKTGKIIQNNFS
In short: (§1)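 Whether a receptor–molecule pair is responsive (active) rests on the original authors' judgment that its measured signal was statistically different from baseline. Pairs without that judgment are non-responsive (inactive). Sources used varied assay methods, commonly transient luciferase assays in mammalian cell lines.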

[2] = molecular target: T2, UniProt Q8VFM8
T2 sequence (whole entry): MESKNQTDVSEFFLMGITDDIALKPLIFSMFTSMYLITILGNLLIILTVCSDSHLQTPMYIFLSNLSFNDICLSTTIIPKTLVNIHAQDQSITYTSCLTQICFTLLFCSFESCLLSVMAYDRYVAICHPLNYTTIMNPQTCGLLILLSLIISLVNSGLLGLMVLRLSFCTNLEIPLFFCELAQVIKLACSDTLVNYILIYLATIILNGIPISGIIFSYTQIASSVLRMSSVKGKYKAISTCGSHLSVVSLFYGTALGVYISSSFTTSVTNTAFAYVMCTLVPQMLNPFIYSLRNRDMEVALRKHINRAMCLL
In short: as §1

[3] = molecular target: T3, UniProt Q8VFP5
T3 sequence (whole entry): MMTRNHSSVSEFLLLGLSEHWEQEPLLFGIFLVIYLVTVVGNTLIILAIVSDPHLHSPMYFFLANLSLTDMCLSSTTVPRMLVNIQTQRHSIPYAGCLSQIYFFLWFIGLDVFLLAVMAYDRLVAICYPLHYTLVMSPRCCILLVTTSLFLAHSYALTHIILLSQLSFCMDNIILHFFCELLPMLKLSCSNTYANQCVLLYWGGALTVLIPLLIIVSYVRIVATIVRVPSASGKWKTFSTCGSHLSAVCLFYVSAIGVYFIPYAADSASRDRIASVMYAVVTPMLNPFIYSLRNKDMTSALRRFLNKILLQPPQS
In short: as §1

[4] = molecular target: T4, UniProt Q8VG01
T4 sequence (whole entry): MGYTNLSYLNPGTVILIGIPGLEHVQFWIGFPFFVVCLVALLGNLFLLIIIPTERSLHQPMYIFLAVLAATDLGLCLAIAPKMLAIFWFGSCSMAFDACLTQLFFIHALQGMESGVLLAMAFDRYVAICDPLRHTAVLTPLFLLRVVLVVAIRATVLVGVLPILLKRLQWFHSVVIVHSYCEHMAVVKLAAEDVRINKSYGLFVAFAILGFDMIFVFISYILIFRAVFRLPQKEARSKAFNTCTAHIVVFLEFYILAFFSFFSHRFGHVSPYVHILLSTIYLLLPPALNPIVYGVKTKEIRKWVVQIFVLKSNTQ
In short: as §1

[5] = molecular target: T5, UniProt Q8VG27
T5 sequence (whole entry): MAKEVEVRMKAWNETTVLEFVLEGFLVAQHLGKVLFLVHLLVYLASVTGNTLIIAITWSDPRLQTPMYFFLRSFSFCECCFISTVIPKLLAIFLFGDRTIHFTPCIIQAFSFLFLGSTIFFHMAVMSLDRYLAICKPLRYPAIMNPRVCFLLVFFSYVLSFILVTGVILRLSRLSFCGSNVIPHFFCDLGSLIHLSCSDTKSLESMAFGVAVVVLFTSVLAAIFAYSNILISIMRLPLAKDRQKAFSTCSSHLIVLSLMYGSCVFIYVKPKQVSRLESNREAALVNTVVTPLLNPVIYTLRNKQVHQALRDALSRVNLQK
In short: as §1

[6] = molecular target: T6, UniProt Q8VG53
T6 sequence (whole entry): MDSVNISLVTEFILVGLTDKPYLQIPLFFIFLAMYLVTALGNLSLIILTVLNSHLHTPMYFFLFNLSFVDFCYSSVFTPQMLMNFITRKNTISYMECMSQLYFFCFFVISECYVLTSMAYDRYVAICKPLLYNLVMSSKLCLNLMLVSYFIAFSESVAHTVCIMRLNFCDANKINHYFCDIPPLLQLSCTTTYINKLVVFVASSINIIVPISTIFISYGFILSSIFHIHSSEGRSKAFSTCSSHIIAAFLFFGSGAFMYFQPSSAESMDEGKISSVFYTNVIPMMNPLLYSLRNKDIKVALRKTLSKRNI
In short: as §1

[7] = molecular target: T7, UniProt Q8VG64
T7 sequence (whole entry): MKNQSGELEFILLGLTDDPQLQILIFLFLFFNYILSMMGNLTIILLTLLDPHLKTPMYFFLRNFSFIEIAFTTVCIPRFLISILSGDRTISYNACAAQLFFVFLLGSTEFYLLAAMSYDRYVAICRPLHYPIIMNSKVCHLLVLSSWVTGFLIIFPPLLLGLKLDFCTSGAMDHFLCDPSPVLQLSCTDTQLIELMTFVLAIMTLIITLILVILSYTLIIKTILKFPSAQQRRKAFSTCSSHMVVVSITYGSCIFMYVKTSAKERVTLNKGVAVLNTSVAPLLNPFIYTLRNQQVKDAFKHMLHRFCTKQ
In short: as §1

[8] = molecular target: T8, UniProt Q8VGB9
T8 sequence (whole entry): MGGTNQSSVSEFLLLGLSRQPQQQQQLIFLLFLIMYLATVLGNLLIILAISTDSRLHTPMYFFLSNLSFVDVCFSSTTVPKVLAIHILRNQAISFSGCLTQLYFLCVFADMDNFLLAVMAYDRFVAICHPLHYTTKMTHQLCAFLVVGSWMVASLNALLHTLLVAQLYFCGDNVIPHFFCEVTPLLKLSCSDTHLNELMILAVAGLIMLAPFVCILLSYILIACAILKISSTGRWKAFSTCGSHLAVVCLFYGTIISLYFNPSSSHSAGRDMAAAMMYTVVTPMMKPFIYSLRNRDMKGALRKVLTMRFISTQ
In short: as §1

[9] = molecular target: T9, UniProt Q8VGC6
T9 sequence (whole entry): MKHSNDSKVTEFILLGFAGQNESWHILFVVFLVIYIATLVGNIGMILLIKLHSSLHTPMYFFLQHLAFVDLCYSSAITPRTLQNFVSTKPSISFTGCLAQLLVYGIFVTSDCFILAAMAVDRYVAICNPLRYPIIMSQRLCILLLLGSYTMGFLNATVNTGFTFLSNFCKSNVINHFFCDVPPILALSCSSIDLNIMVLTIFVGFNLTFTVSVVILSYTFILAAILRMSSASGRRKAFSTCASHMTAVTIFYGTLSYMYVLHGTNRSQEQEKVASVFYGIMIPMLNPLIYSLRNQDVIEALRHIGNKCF
In short: as §1

[10] = molecular target: T10, UniProt Q8VGJ3
T10 sequence (whole entry): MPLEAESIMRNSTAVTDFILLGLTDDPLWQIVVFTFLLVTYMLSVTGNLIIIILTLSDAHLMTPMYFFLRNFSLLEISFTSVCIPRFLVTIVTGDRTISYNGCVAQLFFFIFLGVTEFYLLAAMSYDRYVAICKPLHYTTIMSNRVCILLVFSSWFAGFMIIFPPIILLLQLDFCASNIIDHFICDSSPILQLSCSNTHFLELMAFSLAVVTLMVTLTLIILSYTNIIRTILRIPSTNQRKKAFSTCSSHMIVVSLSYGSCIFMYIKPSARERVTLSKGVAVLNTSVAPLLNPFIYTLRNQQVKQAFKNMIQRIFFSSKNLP
In short: as §1

Measured: odorant receptor agonist call;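 further: active if original authors judged signal statistically different from baseline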

C=C(C)C1CC=C(C=O)CC1 (stereo not given)
active: [8]
inactive: all other assays above
